The target of assay [1] is T1, Botulinum neurotoxin type E (Clostridium botulinum) (UniProt Q00496).
T1 sequence (whole entry): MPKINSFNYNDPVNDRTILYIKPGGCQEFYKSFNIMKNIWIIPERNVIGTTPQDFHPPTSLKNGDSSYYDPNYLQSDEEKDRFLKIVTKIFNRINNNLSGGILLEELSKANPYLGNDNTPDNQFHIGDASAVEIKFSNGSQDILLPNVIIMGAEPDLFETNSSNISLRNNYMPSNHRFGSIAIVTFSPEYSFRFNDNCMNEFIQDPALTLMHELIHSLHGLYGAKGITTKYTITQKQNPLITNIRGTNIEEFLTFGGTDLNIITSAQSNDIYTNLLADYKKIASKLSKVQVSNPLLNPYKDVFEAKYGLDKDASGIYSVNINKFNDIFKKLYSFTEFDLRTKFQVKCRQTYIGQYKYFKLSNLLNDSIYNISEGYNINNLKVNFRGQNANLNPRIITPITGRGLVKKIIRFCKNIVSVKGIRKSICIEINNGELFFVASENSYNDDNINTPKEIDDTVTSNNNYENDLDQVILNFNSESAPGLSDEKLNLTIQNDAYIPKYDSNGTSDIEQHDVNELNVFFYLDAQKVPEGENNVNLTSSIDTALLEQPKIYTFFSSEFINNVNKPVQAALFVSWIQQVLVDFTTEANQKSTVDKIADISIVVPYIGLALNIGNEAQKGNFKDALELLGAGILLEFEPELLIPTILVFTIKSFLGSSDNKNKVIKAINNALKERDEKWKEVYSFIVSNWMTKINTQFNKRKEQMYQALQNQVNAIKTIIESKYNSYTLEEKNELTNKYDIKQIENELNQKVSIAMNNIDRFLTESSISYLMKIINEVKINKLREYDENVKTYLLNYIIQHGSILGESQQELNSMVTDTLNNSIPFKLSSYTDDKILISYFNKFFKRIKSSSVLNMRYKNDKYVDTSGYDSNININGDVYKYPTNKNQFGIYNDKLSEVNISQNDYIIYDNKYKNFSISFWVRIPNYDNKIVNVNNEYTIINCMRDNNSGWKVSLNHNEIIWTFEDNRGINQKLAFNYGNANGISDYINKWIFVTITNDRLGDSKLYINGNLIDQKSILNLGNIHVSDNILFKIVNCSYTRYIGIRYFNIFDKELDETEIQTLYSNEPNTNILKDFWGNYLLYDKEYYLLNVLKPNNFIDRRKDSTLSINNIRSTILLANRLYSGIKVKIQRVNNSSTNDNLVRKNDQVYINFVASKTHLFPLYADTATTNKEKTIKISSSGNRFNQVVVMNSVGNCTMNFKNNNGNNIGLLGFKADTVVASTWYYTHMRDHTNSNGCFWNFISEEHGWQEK
Description: Inhibition of Clostridium botulinum BoNT/E light chain-mediated SNAP-25 cleavage assessed as reduction in residual activity using SNAP-Etide as substrate at 100 uM after 15 mins by micro plate reader method. A digest of the protocol:
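Compound was preincubated 15 min with 2.5 nM BoNT/E light chain in 20 mM Hepes pH 7.4 with 2 mM DTT (final DMSO ≤1%). Reaction was started with 10 µM SNAP-Etide at 37°C and read as fluorescence (ex 320/em 420 nm). Percent inhibition = [1 − (test initial velocity ÷ mean initial velocity of two DMSO controls)] × 100.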

Assay [2] addresses T1, Botulinum neurotoxin type E (Clostridium botulinum). The assay is described as follows: (§1) Inhibition of Clostridium botulinum BoNT/E light chain using GFP-tagged VAMP2/SNAP-25 (Ala128 to Gly206 residues) as substrate after 15 mins by GFP based micro plate reader method. A digest of the protocol: (§2)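 Recombinant BoNT/E light chain (25 nM) in 20 mM Hepes pH 7.4 with 2 mM DTT, preincubated 15 min with compound, then added to streptavidin plates carrying an immobilised biotinylated AviTag–VAMP2/SNAP-25–GFP substrate. GFP release was followed at 37°C (ex 460/em 506 nm). Triplicates over a range of concentrations; IC50 came from a sigmoid fit with Hill slope fixed at 1. The ratio uses the reference inhibitor run under the same conditions.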

For assay [3], the target named is T2, Botulinum neurotoxin type E (Clostridium botulinum, UniProt Q00496).
T2 sequence (Q00496 whole entry): T1 sequence (whole entry)
The description is as §1. Summed up:
as §2

The target of assay [4] is T3, Botulinum neurotoxin type A (Clostridium botulinum, UniProt P0DPI0). Description: Inhibition of protease activity of Clostridium botulinum BoNT/A using N(K)-acetyl)-SNKTRIDEANQRATKML-carboxamide as substrate.
In assay [5] the target is T1, Botulinum neurotoxin type E (Clostridium botulinum). The assay is described as follows: Inhibition of Clostridium botulinum BoNT/E light chain using GFP-tagged VAMP2/SNAP-25 (Ala128 to Gly206 residues) as substrate at 12.5 uM after 15 mins by GFP based micro plate reader method. A digest of the protocol: (§3)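 Immobilised biotinylated AviTag–VAMP2/SNAP-25(Ala128–Gly206)–GFP substrate on streptavidin plates. BoNT/E light chain (25 nM) in 20 mM Hepes pH 7.4 with 2 mM DTT was preincubated 15 min with compound before addition to the wells. Liberated GFP was read at 37°C (ex 460/em 506 nm). Percent inhibition at a single concentration, run in triplicate.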

Assay [6] has the same target. Description: Potency index, ratio of IC50 for NSC-77053 to IC50 for test compound for inhibition of Clostridium botulinum BoNT/E light chain using GFP-tagged VAMP2/SNAP-25 (Ala128 to Gly206 residues) as substrate after 15 mins by GFP based micro plate reader method. A digest of the protocol:
as §2

Assay [7] has the same target. Description: Inhibition of Clostridium botulinum BoNT/E light chain using GFP-tagged VAMP2/SNAP-25 (Ala128 to Gly206 residues) as substrate at 25 uM after 15 mins by GFP based micro plate reader method. A digest of the protocol: as §3
The target is the same in assay [8]. Description: Inhibition of Clostridium botulinum BoNT/E light chain using GFP-tagged VAMP2/SNAP-25 (Ala128 to Gly206 residues) as substrate at 100 uM after 15 mins by GFP based micro plate reader method. A digest of the protocol: as §3
In assay [9] the target is T3, Botulinum neurotoxin type A. Description: Inhibition of Clostridium botulinum BoNT/A light chain.
The target is the same in assay [10]. The assay is described as follows: Inhibition of protease activity of Clostridium botulinum BoNT/A using SNAP-25 as substrate by FRET analysis.

pIC50, pKi: −log10 of the molar value. Activity calls are given as the source filed them. No cut-off for these calls is given here. Square brackets hold non-standard residues; d marks the D form. Peptide text beside a SMILES is read from it. * marks the point of attachment. ξ: configuration not given here. Dnp = O=[N+]([O-])c1ccc(*)c([N+](=O)[O-])c1; ξDab = NCCC(N)C(=O)O

Experimental findings from ChEMBL document CHEMBL4431362, “Identification of small molecule inhibitors of botulinum neurotoxin serotype E via footprint similarity” (Bioorg Med Chem, 2016) are described below.

T3 sequence (P0DPI0 2-448 limits assumed): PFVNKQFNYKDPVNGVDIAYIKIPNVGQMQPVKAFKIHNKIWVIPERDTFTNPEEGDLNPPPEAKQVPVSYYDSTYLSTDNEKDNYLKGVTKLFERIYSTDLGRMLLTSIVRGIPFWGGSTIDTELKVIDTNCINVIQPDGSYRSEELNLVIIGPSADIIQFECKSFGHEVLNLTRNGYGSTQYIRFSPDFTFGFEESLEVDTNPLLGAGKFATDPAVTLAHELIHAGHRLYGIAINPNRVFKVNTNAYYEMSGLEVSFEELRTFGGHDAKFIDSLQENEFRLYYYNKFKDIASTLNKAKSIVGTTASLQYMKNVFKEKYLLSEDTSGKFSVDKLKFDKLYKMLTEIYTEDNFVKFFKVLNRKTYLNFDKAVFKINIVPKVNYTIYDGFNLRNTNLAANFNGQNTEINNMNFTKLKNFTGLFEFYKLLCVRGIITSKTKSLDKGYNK

As to `CC(=O)N/C(=C\c1c[nH]c2ccccc12)C(=O)N[C@@H](Cc1c[nH]c2ccccc12)C(=O)O` (stereo in doubt), the inhibition in [1] is 52%. In addition, the inhibition entry in assay [2] is “inactive”.

With `COc1ccc(N(CC(=O)Nc2ccc(F)c(Cl)c2)S(=O)(=O)c2c(C)[nH]c(=O)[nH]c2=O)cc1`, the inhibition in assay [1] was 41%. The inhibition entry in assay [2] is “inactive”.

As to `COc1ccc(CNC(=O)C(=O)N[C@@H](C)[C@H](c2cccs2)N2CCN(Cc3ccccc3)CC2)cc1`, the inhibition in assay [1] came to 47%. Also, the inhibition result in [2] is “inactive”.

In turn, `CC[C@H](C)[C@H](NS(=O)(=O)c1ccc2oc(=O)n(C)c2c1)C(=O)Nc1cccc(C)c1C` showed a pIC50 in assay [3] of 4.80.

Turning to `CCOc1ccc(NC(=O)CSc2nccn2-c2cccc(C(=O)Nc3ccccc3)c2)cc1`, in [1], the inhibition worked out at 40%. Also, the inhibition entry in assay [2] was “inactive”.

In the case of `Cc1ccc(NC(=O)N2CC(=O)N(CC(=O)NC[C@H]3CCCO3)c3ccccc32)cc1`, the inhibition in assay [1] amounted to 33%. Moreover, the inhibition result in [2] is “inactive”.

Regarding H-CRATKML-OH, the negative-log Ki (pKi) in assay [4] was 5.70.

In the case of `Cc1cc(C)cc(N(CC(=O)Nc2ccc(C(F)(F)F)cc2)S(=O)(=O)c2c(C)nc(O)nc2O)c1`, the inhibition in [1] is 42%. For the same molecule, the inhibition entry in assay [2] is “inactive”.

For `CC(=O)c1cccc(NC(=O)CSc2nnc(SCC(=O)Nc3cccc(C(C)=O)c3)s2)c1`, the inhibition in [1] was 31%. In addition, the inhibition entry in assay [2] was “inactive”.

Consider `Cc1cccc(NC(=O)[C@@H](CC(C)C)NS(=O)(=O)c2ccc3oc(=O)n(C)c3c2)c1C`, for which the inhibition was 46.5% in [5], 58% in [7], 71% in assay [1] and 84% in [8]. The Ratio IC50 in [6] worked out at 3. In assay [3], this molecule gave a pIC50 of 4.85.

Take `N=C(N)NCCC[C@H](NC(=O)[C@@H](N)CCCNC(=N)N)C(=O)NCC(=O)N[C@@H](Cc1ccccc1)C(=O)O` (H-RRGF-OH): in assay [9], the pIC50 is 6.05.

`O=C(O)c1ccccc1C(=O)c1ccc2c(c1)Cc1ccccc1-2`: the pIC50 in [3] is 4.31.

As to `CSCC[C@H](NC(=O)C(CCN)NC(=O)[C@@H](NC(=O)[C@H](Cc1c[nH]c2ccccc12)NC(=O)[C@H](CCCNC(=N)N)NC(=O)C(N)CCNc1ccc([N+](=O)[O-])cc1[N+](=O)[O-])[C@@H](C)O)C(=O)N[C@@H](CC(C)C)C(=O)O` (stereo partly specified) (H-[ξDab](Dnp)RWT[ξDab]ML-OH), the pKi in [4] was 7.39.

With `CCOc1ccc(OCC)c(NC(=O)CSc2cc(N3CCC(C(=O)NC4CC4)CC3)ncn2)c1`, the inhibition in [1] was determined as 25%. The inhibition result in assay [2] is “inactive”.

As to `Cc1cccc(NC(=O)[C@H](CC(C)C)NS(=O)(=O)c2ccc3oc(=O)n(C)c3c2)c1C`, the results for the inhibition in assay [5], in assay [7] and in assay [8] were 52%, 62.5% and 77.5%, respectively.

Take `O=C(/C=C/c1ccc(Cl)cc1)NO`: the pIC50 in assay [10] was 4.82.
